SENP7 block = inhibitors of human SENP7 protease. recombinant SENP7, Z-RLRGG-aminoluciferin luminescence, 40 min. inhibition, % at 5 µM. hit rate 1.5% among 330,000;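 active means inhibition above about 50% at the single test dose, limit read from the data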
SENP8 block-1 = SENP8 protease inhibition; purified SENP8, Z-RLRGG-aminoluciferin cleavage, luminescence; inhibition, % at 10 µM; hit rate 1.2% among 330,000; AID 2540; in the data active means inhibition above about 50%
Target sequence (Q96LD8 whole entry, looked up): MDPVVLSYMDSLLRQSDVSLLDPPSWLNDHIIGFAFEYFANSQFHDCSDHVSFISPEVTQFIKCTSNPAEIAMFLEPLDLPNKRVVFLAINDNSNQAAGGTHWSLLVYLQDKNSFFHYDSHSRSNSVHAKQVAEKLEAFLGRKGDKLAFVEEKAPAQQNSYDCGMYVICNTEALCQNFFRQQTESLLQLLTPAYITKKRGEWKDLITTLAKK
SENP1 FRET inh = SENP1 (human) catalytic domain inhibition. Q9P0U3. recombinant SENP1 catalytic domain, CyPet-SUMO1-YPet FRET cleavage. inhibition, % at 10 µM. hit rate 0.21% among 360,000. AID 624204;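 active means inhibition at least 30% at 10 µM, raw YFP signal under a set limit, fluorescence ratio 0.5 to 1.5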
Target sequence (Q9P0U3 419-644 limits assumed): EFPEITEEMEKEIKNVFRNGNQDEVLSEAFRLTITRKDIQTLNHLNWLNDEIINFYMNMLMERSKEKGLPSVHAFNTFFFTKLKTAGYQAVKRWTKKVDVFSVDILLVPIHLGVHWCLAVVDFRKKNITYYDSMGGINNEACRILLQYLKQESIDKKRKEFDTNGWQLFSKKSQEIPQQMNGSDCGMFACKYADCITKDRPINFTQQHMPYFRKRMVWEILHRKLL
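Material – human SENP1 catalytic domain · Input – SENP1 enzyme, 20 pM final · Compound dosing – single concentration of 10 µM compound, 0.5% DMSO final · Timing – enzyme reaction for 50 min at room temperature, dark · Measured by – FRET fluorescence in CFP and YFP emission channels · Control set – no-enzyme wells low, DMSO-plus-enzyme wells high control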
SENP6 block = blocks the human protease SENP6; Q9GZR1; inhibition, % at 10 µM; AID 2599; Recombinant SENP6 catalytic domain, aminoluciferin luminescence; hit rate 1.8% among 330,000;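 active means inhibition above about 50% at the single tested dose, limit read from the data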
SENP8 block-2 = blocks human SENP8 cleavage of Nedd8 substrate | recombinant SENP8, Nedd8 substrate fluorescence | Q96LD8 | inhibition, % at 20 µM | hit rate 0.64% among 360,000; in the data active means inhibition mostly above about 40%, no sharp cut-off; inactive means mostly below about 27%
SENP8 conf = confirmation of human SENP8 protease inhibitors; Recombinant SENP8, Z-RLRGG-aminoluciferin luminescence, 60 min; shares compounds with SENP7 block; hit rate 40% among 6,200; inhibition, % at 12.5 µM;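 active means mean inhibition across replicates above about 50%, limit read from the data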
SENP6 confirm = confirmation of human SENP6 protease inhibitors. inhibition, % at 12.5 µM. shares compounds with SENP7 block. recombinant SENP6, Z-RLRGG-aminoluciferin luminescence. AID 488915. hit rate 58% among 6,200
SENP7 conf = confirmation of human SENP7 protease inhibitors | shares compounds with SENP7 block | recombinant SENP7, Z-RLRGG-aminoluciferin luminescence, 40 min | inhibition, % at 12.5 µM | hit rate 69% among 6,200
Casp3 SENP sel = inhibits human caspase-3 in SENP selectivity test; shares compounds with SENP7 block; purified caspase-3, Z-DEVD-aminoluciferin luminescence, 60 min; inhibition, % at 12.5 µM; hit rate 60% among 6,200;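 active means mean inhibition above about 50%, limit read from the data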
Target sequence (P42574 28-227 limits assumed): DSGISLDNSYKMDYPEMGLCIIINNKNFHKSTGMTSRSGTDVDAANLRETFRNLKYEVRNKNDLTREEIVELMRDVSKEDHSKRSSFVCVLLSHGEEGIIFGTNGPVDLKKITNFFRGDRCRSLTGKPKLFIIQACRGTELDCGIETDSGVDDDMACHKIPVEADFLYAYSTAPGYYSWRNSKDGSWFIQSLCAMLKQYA
SENP luc ctr = interferes with luciferase luminescence in SENP counter-screen; Pre-incubated SENP8/Z-RLRGG-aminoluciferin, luciferase luminescence interference; AID 488919; hit rate 39% among 6,200; shares compounds with SENP7 block; inhibition, % at 12.5 µM;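 active means mean inhibition above about 50% when retested at one dose, limit read from the data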
Hits are given with their value; . = inactive; / = not tested or not shown. Only some compounds are listed: those with a hit (about 2.5% of all), similar ones and a draw of the others.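 How the source made its calls, unless noted: active means mean inhibition above about 50% in the one-dose retest (limit read from the data); inactive means the rest.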

SMILES	SENP7 block	SENP8 block-1	SENP1 FRET inh	SENP6 block	SENP8 block-2	SENP8 conf	SENP6 confirm	SENP7 conf	Casp3 SENP sel	SENP luc ctr
COc1ccc(/C=N/Nc2nccnc2Cl)cc1	97	95	.	95	.	98	99	103	99	97
Cc1cc(NS(=O)(=O)c2ccc(NC(=O)Cc3ccc(Cl)c(Cl)c3)cc2)no1	.	.	.	.	.	/	/	/	/	/
CC1CCN(C(=O)CCNS(=O)(=O)c2ccc3c(c2)oc(=O)n3C)CC1	.	.	.	.	.	/	/	/	/	/
Nc1ccc(-c2nc3ccc(N)cc3o2)cc1	61	.	.	68	.	.	.	82	79	62
Cc1cccc(/N=C/c2sc3ccccc3c2O)n1	90	62	.	80	.	.	.	.	.	.
Cc1cc(C)c(NC(=O)CSCc2c(C)noc2C)c(C)c1	.	.	.	.	.	/	/	/	/	/
Cc1nn(C(=O)c2ccc3c(c2)OCO3)c(N)c1-c1ccccc1	65	59	.	83	.	.	78	96	68	.
CCOC(=O)Nc1ccc(C(=O)Oc2ccccc2)c(O)c1	53	.	.	.	.	.	.	69	.	.
CN(C(=O)COC(=O)c1cccnc1Nc1cccc(C(F)(F)F)c1)C1CCS(=O)(=O)C1 (stereo unspecified)	.	.	.	.	.	/	/	/	/	/
C=C(C)C1CC=C(C)/C(=N/NC(=O)COc2ccccc2Cl)C1 (stereo unspecified)	.	.	.	.	.	/	/	/	/	/
O=C1/C(=C/c2cccs2)COc2ccccc21	83	81	.	98	.	86	92	90	69	94
Cc1ccc(C(=O)Nc2nc(C)c(C(=O)Nc3ccc4c(c3)CCC4)s2)cc1	.	.	.	66	.	.	.	65	.	.
Cn1cccc1C(=O)NC(=O)COC(=O)C12CC3CC(CC(O)(C3)C1)C2	62	.	.	54	.	62	58	82	84	.
CCCCN1CC(=O)N2[C@H](c3ccc(OC)cc3)[C@@H]3C(=O)N(CC)C(=O)[C@@H]3[C@]2(Cc2ccccc2)C1=O	.	.	.	.	.	/	/	/	/	/
CC[N+]1(CC(O)COC2CC(C)CC(C)(C)C2)CCOCC1 (stereo unspecified)	.	.	.	.	.	/	/	/	/	/
Cc1c(C(=O)Nc2cccc([N+](=O)[O-])c2)cnn1-c1ccccc1	56	.	.	67	.	51	.	81	.	58
CNC(C)C#Cc1ccc2c(=O)c3cc(C)c(C)cc3oc2c1 (stereo unspecified)	.	67	.	93	.	.	.	.	.	71
Cc1ccc(-c2nc3ccccn3c2C=O)cc1	.	.	.	.	.	/	/	/	/	/
O=c1[nH]c(/C=C/c2ccc(Br)cc2)nc2ccccc12	89	.	.	.	.	.	.	.	.	.
Cn1c(-c2nnn(-c3ccc(F)cc3)n2)cc2ccccc21	.	.	/	52	/	.	.	.	.	.
CCOc1cc(/C=C2/SC(=S)N(CC(=O)O)C2=O)ccc1OC(=O)c1cccs1	.	.	.	.	.	/	/	/	/	/
CCOc1nc(-c2ccccc2)ccc1-c1noc(-c2cccs2)n1	.	.	.	.	.	/	/	/	/	/
Cc1cccc2sc(NC(=O)c3ccc(NS(=O)(=O)c4cccs4)cc3)nc12	.	70	.	86	.	.	81	.	.	.
COCCN(C(=O)COC(=O)CCOc1cccc(C)c1)c1c(N)n(Cc2ccccc2)c(=O)[nH]c1=O	.	.	.	.	.	/	/	/	/	/
COc1ccc(-c2cc3cccc(OC)c3oc2=O)cc1	87.0	80.2	.	80.7	.	89.3	89.6	99.0	88.0	76.3
SMILES	SENP7 block	SENP8 block-1	SENP1 FRET inh	SENP6 block	SENP8 block-2	SENP8 conf	SENP6 confirm	SENP7 conf	Casp3 SENP sel	SENP luc ctr
Cc1c(/C=C/C(=O)c2ccccc2O)cnn1C	67	.	.	63	.	.	55	81	.	.
CCOc1ccc(CN2CCC(C(=O)Nc3cccc(-c4ccn[nH]4)c3)CC2)cc1Cl	.	.	.	.	.	/	/	/	/	/
Cc1ccc(CNC(=O)C(=O)NCC2OCCCN2S(=O)(=O)c2ccc(F)cc2)cc1 (stereo unspecified)	.	.	.	.	.	/	/	/	/	/
O=C(Cc1nnc(NC(=O)Nc2ccccc2F)s1)NCc1ccccc1	.	.	.	.	.	/	/	/	/	/
c1ccc(SC23CCCCN(CCC2)[C@]32CO2)cc1 (stereo partly specified)	/	/	.	/	.	/	/	/	/	/
O=c1c(-c2ccc(Br)cc2)coc2c(CN3CCOCC3)c(O)ccc12	.	.	.	.	.	/	/	/	/	/
Cc1ccc(N/C=C/C(=O)c2cccs2)cc1C	83.1	85.1	.	87.8	.	90.7	91.5	99.5	84.0	85.1
Oc1ccc(-c2nc3ncccn3c2Nc2ccc3c(c2)OCO3)cc1	93	.	.	86	.	.	.	.	.	.
O=C(Nc1sc2c(c1C(=O)O)CCCC2)c1ccc(F)cc1	.	75	.	88	.	88	86	94	80	78
Oc1c(-c2cc(-c3ccco3)[nH]n2)ccc2ccccc12	55	55	.	.	.	.	69	86	.	.
Cc1cccc2c1OCC/C2=N\NC(=O)COc1ccccc1Cl	73	.	.	.	.	.	.	.	.	.
Cc1nc(NC(=O)c2cc3ccccc3o2)sc1C	90	89	.	89	.	71	91	100	93	.
CC(C)CCNc1nc(N)c([N+](=O)[O-])c(N2CCCCCC2)n1	.	.	.	.	.	/	/	/	/	/
COc1ccccc1/C=N/Nc1cc(N(C)C)nc(N(C)C)n1	.	.	.	.	.	/	/	/	/	/
Cc1c(C(=O)O)cnc2cc(-c3ccc(Cl)cc3)nn12	82	82	.	91	.	89	88	100	93	87
Cc1ccc(NC(=O)CSc2ncn(-c3ccccc3)n2)cc1C	.	.	.	.	.	/	/	/	/	/
CCc1sc(C(=O)NCCCn2ccnc2)cc1Br	.	.	.	.	.	/	/	/	/	/
Cc1ccccc1N1Cc2ccccc2C1=O	/	/	.	/	.	/	/	/	/	/
Cc1nccn1-c1cc(C(C)(C)C)nc2c(-c3ccccc3)cnn12	.	.	.	.	.	/	/	/	/	/
CC(C(=O)O)c1ccc(N2Cc3ccccc3C2=O)cc1 (stereo unspecified)	.	.	.	54	.	.	.	72	78	55
CC(=O)Nc1ccc(N/C=C/C(=O)c2ccccc2)cc1	55	50	.	70	.	.	66	90	78	.
Cc1ccccc1/C=C1\CCCc2ccccc2C1=O	97	95	.	88	.	95	98	102	93	94
Cc1nc2ccc(NC(=O)c3ccc(Cl)nc3)cc2s1	.	.	.	92	.	.	.	.	.	.
O=C(Nc1ccccn1)Nc1ccccc1Cl	.	.	.	.	.	/	/	/	/	/

Source: PubChem BioAssay
